Laboratory results published in ChEMBL document CHEMBL4261538, “Synthesis and molecular docking studies of xanthone attached amino acids as potential antimicrobial and anti-inflammatory agents” (Medchemcomm, 2017).
Calls of active or inactive are those of the source. The rule behind the calls is not given here.

Legend:
Staphylococcus aureus [1] = assay: Antibacterial activity against Staphylococcus aureus at 25 ug/ml incubated for 24 hrs by agar well diffusion method; type: functional; conditions: read-out: DIZ
Method in brief: (§1)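 Bacteria grown in nutrient broth at 37 °C for 24 h, then subcultured at room temperature. Compounds dissolved in DMSO at 5 mg mL⁻¹ and 5–20 µL added to 6 mm wells, giving 25, 50, 75, 100 µg per well. Gentamicin was the positive control and DMSO the negative control. Plates held at 37 °C for 24 h, then inhibition zone diameter (mm) measured. Values are means of three determinations.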

Staphylococcus aureus [2] = assay: Antibacterial activity against Staphylococcus aureus at 50 ug/ml incubated for 24 hrs by agar well diffusion method; type: functional; conditions: read-out: DIZ; method in brief: as §1
Staphylococcus aureus [3] = assay: Antibacterial activity against Staphylococcus aureus at 75 ug/ml incubated for 24 hrs by agar well diffusion method; type: functional; conditions: read-out: DIZ; method in brief: as §1
Staphylococcus aureus [4] = assay: Antibacterial activity against Staphylococcus aureus at 100 ug/ml incubated for 24 hrs by agar well diffusion method; type: functional; conditions: read-out: DIZ; method in brief: as §1
Bacillus subtilis [5] = assay: Antibacterial activity against Bacillus subtilis at 25 ug/ml incubated for 24 hrs by agar well diffusion method; type: functional; conditions: read-out: DIZ; method in brief: as §1
Bacillus subtilis [6] = assay: Antibacterial activity against Bacillus subtilis at 50 ug/ml incubated for 24 hrs by agar well diffusion method; type: functional; conditions: read-out: DIZ; method in brief: as §1
Bacillus subtilis [7] = assay: Antibacterial activity against Bacillus subtilis at 75 ug/ml incubated for 24 hrs by agar well diffusion method; type: functional; conditions: read-out: DIZ; method in brief: as §1
Bacillus subtilis [8] = assay: Antibacterial activity against Bacillus subtilis at 100 ug/ml incubated for 24 hrs by agar well diffusion method; type: functional; conditions: read-out: DIZ; method in brief: as §1
Escherichia coli [9] = assay: Antibacterial activity against Escherichia coli at 25 ug/ml incubated for 24 hrs by agar well diffusion method; type: functional; conditions: read-out: DIZ; method in brief: as §1
Escherichia coli [10] = assay: Antibacterial activity against Escherichia coli at 50 ug/ml incubated for 24 hrs by agar well diffusion method; type: functional; conditions: read-out: DIZ; method in brief: as §1
Escherichia coli [11] = assay: Antibacterial activity against Escherichia coli at 75 ug/ml incubated for 24 hrs by agar well diffusion method; type: functional; conditions: read-out: DIZ; method in brief: as §1
Escherichia coli [12] = assay: Antibacterial activity against Escherichia coli at 100 ug/ml incubated for 24 hrs by agar well diffusion method; type: functional; conditions: read-out: DIZ; method in brief: as §1
Klebsiella pneumoniae [13] = assay: Antibacterial activity against Klebsiella pneumoniae at 25 ug/ml incubated for 24 hrs by agar well diffusion method; type: functional; conditions: read-out: DIZ; method in brief: as §1
Klebsiella pneumoniae [14] = assay: Antibacterial activity against Klebsiella pneumoniae at 50 ug/ml incubated for 24 hrs by agar well diffusion method; type: functional; conditions: read-out: DIZ; method in brief: as §1
Klebsiella pneumoniae [15] = assay: Antibacterial activity against Klebsiella pneumoniae at 75 ug/ml incubated for 24 hrs by agar well diffusion method; type: functional; conditions: read-out: DIZ; method in brief: as §1
Klebsiella pneumoniae [16] = assay: Antibacterial activity against Klebsiella pneumoniae at 100 ug/ml incubated for 24 hrs by agar well diffusion method; type: functional; conditions: read-out: DIZ; method in brief: as §1
Aspergillus niger [17] = assay: Antifungal activity against Aspergillus niger at 25 ug/ml incubated for 48 hrs by agar well diffusion method; type: functional; conditions: read-out: DIZ
Method in brief: (§2)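 Compounds dissolved in DMSO at 5 mg mL⁻¹ and 5–20 µL added to 6 mm wells, giving 25, 50, 75, 100 µg per well. Bavistin was the positive control and DMSO the negative control. Plates incubated at 28 °C for 48 h, then inhibition zone diameter (mm) measured. Values are means of three determinations.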

Aspergillus niger [18] = assay: Antifungal activity against Aspergillus niger at 50 ug/ml incubated for 48 hrs by agar well diffusion method; type: functional; conditions: read-out: DIZ; method in brief: as §2
Aspergillus niger [19] = assay: Antifungal activity against Aspergillus niger at 75 ug/ml incubated for 48 hrs by agar well diffusion method; type: functional; conditions: read-out: DIZ; method in brief: as §2
Aspergillus niger [20] = assay: Antifungal activity against Aspergillus niger at 100 ug/ml incubated for 48 hrs by agar well diffusion method; type: functional; conditions: read-out: DIZ; method in brief: as §2
Candida albicans [21] = assay: Antifungal activity against Candida albicans at 25 ug/ml incubated for 48 hrs by agar well diffusion method; type: functional; conditions: read-out: DIZ; method in brief: as §2
Candida albicans [22] = assay: Antifungal activity against Candida albicans at 50 ug/ml incubated for 48 hrs by agar well diffusion method; type: functional; conditions: read-out: DIZ; method in brief: as §2
Candida albicans [23] = assay: Antifungal activity against Candida albicans at 75 ug/ml incubated for 48 hrs by agar well diffusion method; type: functional; conditions: read-out: DIZ; method in brief: as §2
Candida albicans [24] = assay: Antifungal activity against Candida albicans at 100 ug/ml incubated for 48 hrs by agar well diffusion method; type: functional; conditions: read-out: DIZ; method in brief: as §2
Fusarium oxysporum [25] = assay: Antifungal activity against Fusarium oxysporum at 25 ug/ml incubated for 48 hrs by agar well diffusion method; type: functional; conditions: read-out: DIZ; method in brief: as §2
Fusarium oxysporum [26] = assay: Antifungal activity against Fusarium oxysporum at 50 ug/ml incubated for 48 hrs by agar well diffusion method; type: functional; conditions: read-out: DIZ; method in brief: as §2
Fusarium oxysporum [27] = assay: Antifungal activity against Fusarium oxysporum at 75 ug/ml incubated for 48 hrs by agar well diffusion method; type: functional; conditions: read-out: DIZ; method in brief: as §2
Fusarium oxysporum [28] = assay: Antifungal activity against Fusarium oxysporum at 100 ug/ml incubated for 48 hrs by agar well diffusion method; type: functional; conditions: read-out: DIZ; method in brief: as §2
Staphylococcus aureus [29] = assay: Antibacterial activity against Staphylococcus aureus incubated for 24 hrs by microdilution method; type: functional
Bacillus subtilis [30] = assay: Antibacterial activity against Bacillus subtilis incubated for 24 hrs by microdilution method; type: functional
Escherichia coli [31] = assay: Antibacterial activity against Escherichia coli incubated for 24 hrs by microdilution method; type: functional
Klebsiella pneumoniae [32] = assay: Antibacterial activity against Klebsiella pneumoniae incubated for 24 hrs by microdilution method; type: functional
Aspergillus niger [33] = assay: Antifungal activity against Aspergillus niger incubated for 48 to 72 hrs by microdilution method; type: functional
Method in brief: (§3)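 Sabouraud agar plates inoculated with fungal suspension at 10⁵ CFU mL⁻¹ plus serially diluted compounds and bavistin reference, both in DMSO. Incubated at 25 °C for 48–72 h. MIC is the lowest concentration completely inhibiting growth. Values are means of three determinations.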

Candida albicans [34] = assay: Antifungal activity against Candida albicans incubated for 48 to 72 hrs by microdilution method; type: functional; method in brief: as §3
Fusarium oxysporum [35] = assay: Antifungal activity against Fusarium oxysporum incubated for 48 to 72 hrs by microdilution method; type: functional; method in brief: as §3
Staphylococcus aureus [36] = assay: Induction of cell membrane damage in Staphylococcus aureus assessed as cell content leakage at MIC after 2 hrs by SEM analysis; type: functional, organism-based
Erythrocyte = assay: Anti-inflammatory activity in human RBC assessed as inhibition of hypotonic solution-induced hemolysis after 10 mins by spectrophotometric method; type: functional, cell-based
Method in brief: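 Human blood (heparinized) washed with 0.9% saline, packed cells made into a 40% v/v stock in isotonic phosphate buffer (154 mM NaCl, 10 mM sodium phosphate, pH 7.4). Stock RBC mixed with hypotonic buffer (50 mM NaCl, 10 mM phosphate, pH 7.4) plus sample at 20–100 µg mL⁻¹.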

Staphylococcus aureus [37] = assay: Induction of cell membrane damage in Staphylococcus aureus assessed as cell content leakage at MIC by spectrophotometric method; type: functional, organism-based; conditions: TDE = time-dependent effect
Method in brief: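 Log-phase S. aureus inoculated into 0.1% sterile peptone water, with an untreated control, and held at 37 °C for 0, 30, 60 and 120 min. 1 mL of broth centrifuged and supernatant OD read at 260 nm to measure released DNA. Run in triplicate, repeated three times.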

| SMILES | zone of inhibition at 25 µg/mL (Staphylococcus aureus [1]) | zone of inhibition at 50 µg/mL (Staphylococcus aureus [2]) | zone of inhibition at 75 µg/mL (Staphylococcus aureus [3]) | zone of inhibition at 100 µg/mL (Staphylococcus aureus [4]) | zone of inhibition at 25 µg/mL (Bacillus subtilis [5]) | zone of inhibition at 50 µg/mL (Bacillus subtilis [6]) | zone of inhibition at 75 µg/mL (Bacillus subtilis [7]) | zone of inhibition at 100 µg/mL (Bacillus subtilis [8]) | zone of inhibition at 25 µg/mL (Escherichia coli [9]) | zone of inhibition at 50 µg/mL (Escherichia coli [10]) | zone of inhibition at 75 µg/mL (Escherichia coli [11]) | zone of inhibition at 100 µg/mL (Escherichia coli [12]) | zone of inhibition at 25 µg/mL (Klebsiella pneumoniae [13]) | zone of inhibition at 50 µg/mL (Klebsiella pneumoniae [14]) | zone of inhibition at 75 µg/mL (Klebsiella pneumoniae [15]) | zone of inhibition at 100 µg/mL (Klebsiella pneumoniae [16]) | zone of inhibition at 25 µg/mL (Aspergillus niger [17]) | zone of inhibition at 50 µg/mL (Aspergillus niger [18]) | zone of inhibition at 75 µg/mL (Aspergillus niger [19]) | zone of inhibition at 100 µg/mL (Aspergillus niger [20]) | further results |
| --- | --- | --- | --- | --- | --- | --- | --- | --- | --- | --- | --- | --- | --- | --- | --- | --- | --- | --- | --- | --- | --- |
| Cl.N[C@@H](Cc1ccc(O)cc1)C(=O)Oc1ccc2c(=O)c3ccccc3oc2c1 | 23 mm | 27 mm | 35 mm | 39 mm | 23 mm | 26 mm | 38 mm | 40 mm | 21 mm | 26 mm | 34 mm | 39 mm | 21 mm | 26 mm | 31 mm | 37 mm | 24 mm | 31 mm | 38 mm | 40 mm | zone of inhibition at 25 µg/mL (Candida albicans [21]): 23 mm; zone of inhibition at 50 µg/mL (Candida albicans [22]): 30 mm; zone of inhibition at 75 µg/mL (Candida albicans [23]): 36 mm; zone of inhibition at 100 µg/mL (Candida albicans [24]): 39 mm; zone of inhibition at 25 µg/mL (Fusarium oxysporum [25]): 21 mm; zone of inhibition at 50 µg/mL (Fusarium oxysporum [26]): 28 mm; zone of inhibition at 75 µg/mL (Fusarium oxysporum [27]): 35 mm; zone of inhibition at 100 µg/mL (Fusarium oxysporum [28]): 41 mm; MIC (Staphylococcus aureus [29]): 18 µg/mL; MIC (Bacillus subtilis [30]): 19 µg/mL; MIC (Escherichia coli [31]): 20 µg/mL; MIC (Klebsiella pneumoniae [32]): 17 µg/mL; MIC (Aspergillus niger [33]): 21 µg/mL; MIC (Candida albicans [34]): 23 µg/mL; MIC (Fusarium oxysporum [35]): 23 µg/mL; Activity (Staphylococcus aureus [36]): Active; IC50 (Erythrocyte): 32 µg/mL |
| Cl.N[C@@H](Cc1c[nH]c2ccccc12)C(=O)Oc1ccc2c(=O)c3ccccc3oc2c1 | 24 mm | 31 mm | 37 mm | 42 mm | 26 mm | 32 mm | 36 mm | 43 mm | 26 mm | 31 mm | 38 mm | 43 mm | 23 mm | 30 mm | 37 mm | 44 mm | 28 mm | 31 mm | 40 mm | 46 mm | zone of inhibition at 25 µg/mL (Candida albicans [21]): 26 mm; zone of inhibition at 50 µg/mL (Candida albicans [22]): 33 mm; zone of inhibition at 75 µg/mL (Candida albicans [23]): 39 mm; zone of inhibition at 100 µg/mL (Candida albicans [24]): 44 mm; zone of inhibition at 25 µg/mL (Fusarium oxysporum [25]): 25 mm; zone of inhibition at 50 µg/mL (Fusarium oxysporum [26]): 32 mm; zone of inhibition at 75 µg/mL (Fusarium oxysporum [27]): 37 mm; zone of inhibition at 100 µg/mL (Fusarium oxysporum [28]): 42 mm; MIC (Staphylococcus aureus [29]): 16 µg/mL; MIC (Bacillus subtilis [30]): 16 µg/mL; MIC (Escherichia coli [31]): 15 µg/mL; MIC (Klebsiella pneumoniae [32]): 22 µg/mL; MIC (Aspergillus niger [33]): 21 µg/mL; MIC (Candida albicans [34]): 20 µg/mL; MIC (Fusarium oxysporum [35]): 20 µg/mL; Activity (Staphylococcus aureus [37]): Tde; IC50 (Erythrocyte): 26 µg/mL |
